dFosB act-1 = activators of mouse delta FosB homodimer. 0.99% of 340,000 active. P13346. purified delta FosB, TAMRA-CDK5 oligo fluorescence polarization; percent of positive-control signal above neutral wells. activation, % at 25 µM;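 active = mean activation above about 17%, with every replicate also reaching it, limit read from the data, passing the limit was not always enough; inconclusive = only one of the two conditions met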
Target sequence (P13346 whole entry, looked up): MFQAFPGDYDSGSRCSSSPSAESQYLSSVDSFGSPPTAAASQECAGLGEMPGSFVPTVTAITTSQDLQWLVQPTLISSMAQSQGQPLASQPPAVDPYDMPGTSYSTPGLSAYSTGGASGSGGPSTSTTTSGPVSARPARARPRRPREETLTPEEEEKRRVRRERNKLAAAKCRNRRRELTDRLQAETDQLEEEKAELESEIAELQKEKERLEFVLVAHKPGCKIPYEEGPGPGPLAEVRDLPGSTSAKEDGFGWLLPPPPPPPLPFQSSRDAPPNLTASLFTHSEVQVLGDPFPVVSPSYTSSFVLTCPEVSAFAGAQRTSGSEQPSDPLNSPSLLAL
SR-BI DiI inh = inhibitors of mouse SR-BI mediated HDL lipid uptake | ldlA[mSR-BI] CHO cells, DiI-HDL uptake fluorescence, 3 h | 0.96% of 320,000 active | inhibition, % at 12.5 µM;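 active = mean replicate inhibition of at least 70% and a set share of replicates each scoring 70 or more; inconclusive = meets just one of the two criteria; inactive = fails both criteria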
SR-BI DiI-HDL act = activators of SR-BI mediated HDL lipid uptake; CHO ldlA[mSR-BI] cells, DiI-HDL uptake fluorescence, 3 h; 100 = double the neutral-control signal; activation, % at 12.5 µM; 0.096% of 320,000 active;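 active = mean replicate activation of at least 60% and every replicate at or above 60%; inconclusive = mean or all-replicate condition met, but not both; inactive = mean below 60% and not all replicates reaching 60%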
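System: LDL receptor-deficient CHO ldlA cells overexpressing murine SR-BI | Timing: 3 h uptake period with compound, 37 °C | Medium: HEPES-buffered (25 mM, pH 7.4) F12 plus 0.5% BSA | Dosing: Single-point compound dose | Signal: Bottom-read fluorescence, 550/595 nm | Read-out: Retained DiI signal reflecting DiI-HDL uptake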
PvdQ acylase = P. aeruginosa PvdQ acylase inhibition; purified PvdQ acylase, fluorescence plate reader; 0.063% of 340,000 active; AID 488965; inhibition, % at 10 µM; in the data active = inhibition above about 30%, passing the limit was not always enough; inconclusive = no clear call, values can overlap the other calls
RAD54 branch = RAD54 (human) branch migration inhibition; Q92698; RAD54 Holliday junction branch migration, FAM/BHQ fluorescence; inhibition, % at 10.4 µM; 0.14% of 360,000 active; AID 602329;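 active = mean normalized replicate activity at least 40 and at least half of replicates scoring 40 or more; inconclusive = only one of the two criteria met; inactive = mean below 40 and under half of replicates reaching 40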;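 also: inhibitors cause a drop in the FAM fluorescence signal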
S100A4 inh HTS = S100A4-myosin IIA interaction inhibition; inhibition, % at 10.7 µM; 0.14% of 360,000 active; AID 652163; P26447; S100A4/TAMRA-MyoIIA peptide fluorescence polarization;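 active = mean inhibition of at least 70% across replicates, with every replicate also reaching that level; inconclusive = mean inhibition reaches 70% but some replicates fall short; inactive = mean inhibition below 70%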
Target sequence (P26447 whole entry, looked up): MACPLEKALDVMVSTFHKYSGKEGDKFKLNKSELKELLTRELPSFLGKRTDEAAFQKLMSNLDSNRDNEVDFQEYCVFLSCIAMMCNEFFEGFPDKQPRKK
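incubation = readout 5 min after mixing, signal stable up to 60 min | system = S100A4 monomer protein | buffer or medium = HEPES pH 7.2 with CaCl2, KCl, NaCl, DTT, Triton | benchmarks = neutral control DMSO, positive control TFP | also added = fluorescent myosin IIA peptide, 5 nM | compound dosing = one concentration per compound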
dFosB act-2 = delta FosB (mouse) homodimer activation | shares compounds with dFosB act-1 | 2,400 tested, under 10 active | purified delta FosB, TAMRA-CDK5 oligo fluorescence polarization; normalised: neutral wells 0, positive control 100 | activation, % at 24.9 µM;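 active = highest replicate activation at or above 34% and every replicate reaching that threshold; inconclusive = meets only one of the two criteria; inactive = meets neither criterion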;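 also: higher polarization means more probe DNA bound by delta FosB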
Hits are given with their value; n = inactive; u = inconclusive; x = no result shown. Rows were chosen to be rich in hits. Some 1.6% of all compounds tested hit in one or more screens of this group.

SMILES	dFosB act-1	SR-BI DiI inh	SR-BI DiI-HDL act	PvdQ acylase	RAD54 branch	S100A4 inh HTS	dFosB act-2
CCS(=O)(=O)NCC[C@@H]1CC[C@H](NS(=O)(=O)c2cccc(Cl)c2)[C@H](CO)O1	x	x	x	x	n	n	x
Cn1nc(-c2ccc(C(=O)Nc3cccc(Cl)c3)cc2)c2ccccc2c1=O	40	n	n	n	n	x	n
CCCNC(=O)[C@@H]1[C@@H](CO)[C@@H]2Cn3c(ccc(-c4ccccc4OC)c3=O)[C@@H]2N1CC	x	x	x	x	n	n	x
Cc1cccc(NC(=O)c2cc(S(=O)(=O)N3CCc4ccccc43)cn2C)c1C	40	n	n	n	n	n	n
CC(=O)n1c2ccccc2c2ccccc21	n	n	n	n	n	x	x
COc1cc(/C=C(/C#N)c2nc3ccccc3[nH]2)ccc1OCC(=O)Nc1ccccc1C	n	n	n	n	n	n	x
Fc1cccc(NCCc2c[nH]c3ccccc23)n1	n	n	n	n	n	n	x
COc1ccc2nc(NC(=O)C3CCN(S(=O)(=O)c4cccs4)CC3)sc2c1	25.3	n	n	n	n	x	u
COc1ccc(-c2nc(CS(=O)(=O)CC(=O)Nc3ccc(Cl)cc3)c(C)o2)cc1	45	n	n	n	n	n	n
Cc1nnc(NC(=O)c2ccc(-c3cccc(C(F)(F)F)c3)o2)s1	30.4	n	n	n	n	x	u
CCOC(=O)c1cnc2ccccc2c1NCCO	n	n	n	n	n	n	x
O=C(CCn1c(=S)[nH]c2ccccc2c1=O)Nc1cccc(Cl)c1	47	n	n	n	n	n	n
O=C(Nc1nc2ccccc2s1)c1cc(-c2ccco2)nc2ccccc12	n	n	n	n	x	n	x
CCNC(=O)C[C@@H]1CC[C@@H]2[C@@H](COc3ccc(NC(=O)Nc4c(C)noc4C)cc3C(=O)N2C)O1	x	x	x	x	n	n	x
CCn1nc(C)c(/C=N/NC(=S)Nc2ccc(Cl)cc2Cl)c1C	u	x	x	n	n	x	x
C[C@@H]1CCCCO[C@@H](CN(C)C(=O)Cc2ccccc2)[C@H](C)CN([C@@H](C)CO)C(=O)c2cc(NC(=O)c3ccccc3)ccc2O1	x	x	x	x	n	n	x
CSc1ccccc1NC(=O)Cn1nnc(-c2ccc(S(C)(=O)=O)cc2)n1	30	n	n	n	x	n	n
COc1ccc2c3c(n(C)c2c1)[C@@H](CO)N(C(=O)c1cccnc1)CC31CN(S(C)(=O)=O)C1	x	x	x	x	x	n	x
O=C(OCc1ccc2c(c1)OCO2)c1ccc(S(=O)(=O)N2CCCCC2)cc1	35.1	x	x	n	x	x	n
O=C(CSc1nnc(-c2ccco2)o1)Nc1cccc([N+](=O)[O-])c1	41	n	n	n	n	n	n
COc1cc(/C=C(\C#N)c2nc3ccccc3[nH]2)ccc1OC(=O)c1ccco1	27	n	n	n	x	n	n
C[C@H](CO)N1C[C@H](C)[C@@H](CN(C)Cc2ccc(Cl)c(Cl)c2)OCc2ccccc2-c2ccccc2C1=O	x	x	x	x	x	n	x
CCCCNc1c(-c2ccc(OC)c(SC(C)CC)c2)nc2cc(C)ccn12 (stereo unspecified)	n	n	n	n	n	n	x
CCc1nnc(NC(=O)c2ccc(S(=O)(=O)N3CCc4ccccc4C3)cc2)s1	n	n	n	n	x	n	x
CN(C)C(=O)C[C@H]1C=C[C@H](NC(=O)NC2CCCC2)[C@@H](CO)O1	x	x	x	x	n	n	x
SMILES	dFosB act-1	SR-BI DiI inh	SR-BI DiI-HDL act	PvdQ acylase	RAD54 branch	S100A4 inh HTS	dFosB act-2
O=C(COC(=O)c1cc(Cl)ccc1O)Nc1ccc2c(c1)OCCO2	29.7	n	n	n	n	n	n
CC(=O)Nc1ccc(NC(=O)CSc2nnc(NC(=O)Cc3ccc(F)cc3)s2)cc1	24.2	n	n	n	n	n	n
N#C/C(=C\c1cn(Cc2ccccc2F)c2ccccc12)C(=O)NCc1ccco1	24.3	n	n	n	x	x	n
CC(=O)Nc1ccc(NC(=O)c2cc(-c3ccc(C)c(C)c3O)n[nH]2)cc1	68	73	n	n	n	n	n
COc1ccc(C(C)=O)cc1CSc1nc2ccccc2c(=O)n1-c1cccc(C)c1	25	n	n	n	n	x	n
O=C(Nc1ccc([N+](=O)[O-])cc1Br)c1cc2ccccc2nc1Cl	113	n	n	n	n	n	n
CN(C)CCNc1ncnc2oc(-c3ccccc3)c(-c3ccccc3)c12	n	n	n	n	n	n	x
CN(C)CCCN(C(=O)c1ccc2c(c1)CCCC2)c1nc2ccc(F)cc2s1	n	n	n	n	n	x	x
CC(C)NC(=O)N1C[C@@H]2[C@H](c3ccccc31)[C@H](CO)N2Cc1ccccn1	x	x	x	x	n	x	x
O=C(COC(=O)c1ccccc1O)Nc1cccc2ccccc12	39.5	n	n	n	n	n	n
Cn1nc(-c2ccc(C(=O)Nc3ccc(F)cc3)cc2)c2ccccc2c1=O	51	u	n	n	x	x	n
CN(C)CCN(C(=O)c1ccc(S(=O)(=O)N(C)c2ccccc2)cc1)c1nc2ccc(Cl)cc2s1	28	n	n	n	n	n	n
COc1ccccc1/C=C1\SC(=O)N(CCC(=O)NNC(=O)c2ccccc2Cl)C1=O	20.8	n	n	n	n	x	n
Cc1ccc(OCC(=O)Nc2ccc(N3CCCC3)cc2)cc1C	n	u	n	n	n	x	x
Cc1csc(NC(=O)Cc2c(F)cccc2Cl)n1	n	n	n	n	n	n	x
COc1ccc(COc2cc(-c3cccc(OC)c3)nc3ccc(NC(=O)c4cccnc4)cc23)cc1	19	n	n	n	n	n	n
O=C(Cc1sc(-c2ccccc2Cl)nc1-c1ccccc1)Nc1ccc(F)cc1	25	n	n	n	x	x	n
CCc1ccccc1NC(=O)c1cc(S(=O)(=O)N2CCc3ccccc32)cn1C	26	n	n	n	n	n	n
O=C(CCCn1c(=O)[nH]c2ccc(Br)cc2c1=O)NCc1ccc(Cl)cc1	100	x	x	n	x	n	n
CO[C@H]1CN(C)C(=O)c2ccc(NC(=O)c3cc(C)on3)cc2OC[C@H](C)N(C)C[C@@H]1C	x	x	x	x	x	n	x
COCC(=O)N1C[C@H](C)[C@@H](OC)CN(C)C(=O)c2ccc(NC(=O)Nc3ccccc3)cc2OC[C@H]1C	x	x	x	x	n	n	x
CN(C)CCN(C(=O)c1ccc(S(=O)(=O)N(C)c2ccccc2)cc1)c1nc2cc3c(cc2s1)OCO3	n	n	n	n	n	n	x
Cc1ccc(CNC(=O)CC(C)S(=O)(=O)c2cc3c(cc2C)NC(=O)CO3)cc1 (stereo unspecified)	23	n	n	n	n	n	n

From PubChem BioAssay
